Measurements gathered from unrelated publications.
Protocols differ between the studies behind these lines.
Target: Dual specificity mitogen-activated protein kinase kinase 2 (MAP2K2, Homo sapiens, UniProt P36507)

SMILES	read-out	mode	method	concentration	measurement	value
Cn1c2c(c3ccc(Cl)c(Cl)c31)C(C#N)C1(CCNCC1)NC2=O (racemic)	thermal stability		DSF	10 µM	ΔTm	-0.4 °C
N#Cc1ccc(Nc2ccc3[nH]c(=O)[nH]c3c2)c(Cl)c1	cell-free assay		competition with immobilised ligand	1 µM	remaining binding	93%
COc1cc2ncnc(Nc3ccc(Oc4ccccc4)c(C)c3C)c2cc1OC	enzyme activity	inhibitor		1 µM	inhibition	-7%
Oc1cccc(-c2nc(N3CCOCC3)c3oc4ncccc4c3n2)c1	enzyme activity	inhibitor		10 µM	remaining activity	115%
CN1CCC2(CC1)NC(=O)c1c(c3ccc(Cl)c(Cl)c3n1C)C2C#N (racemic)	thermal stability		DSF	10 µM	ΔTm	-0.3 °C
O=C1Nc2ccc(Cl)cc2C1=Cc1cc(Cl)c(O)c(Cl)c1	cell-free assay			0.5 µM	remaining signal	82%
O=C(CSc1nc2nccnc2c(=O)n1CCc1ccccc1)Nc1nccs1	enzyme activity	inhibitor		10 µM	inhibition	-3%
N#CCCc1ccc2c(c1)-c1[nH]c3ccc([N+](=O)[O-])cc3c1CC(=O)N2	cell-free assay			0.5 µM	remaining signal	90.3%
Cn1c2c(Cl)c(Cl)ccc2c2cn[nH]c(=O)c21	thermal stability		DSF	10 µM	ΔTm	-0.3 °C
O=C(Nc1cnn(-c2csc(C(=O)NC3COC3)c2)c1)Nc1ccccc1Cl	enzyme activity	inhibitor		5 µM	remaining activity	92.2%
CS(=O)(=O)N1CCCC(NC(=O)[C@H](CCC2CCCCC2)NC(=O)c2ccc(CNC(=O)c3cnc4ccccn34)cc2)C1 (some centres unmarked)	cell-free assay		competition with immobilised ligand	0.1 µM	remaining binding	100%
Cn1c2c(c3ccc(Cl)c(Cl)c31)C(C#N)C(C)(C)NC2=O (centres unmarked)	thermal stability		DSF	10 µM	ΔTm	-0.5 °C
O=C(NCc1ncc(C(F)(F)F)cc1Cl)c1ccc2c(c1)C1(CCS(=O)(=O)CC1)[C@@H](C1CC1)N2S(=O)(=O)c1ccc(F)cc1	cell-free assay		competition with immobilised ligand	1 µM	remaining binding	78%
Cc1ccc(NC(=O)c2ccc(CN3CCN(C)CC3)cc2)cc1Nc1nc(-c2cccnc2)cs1	cell-free assay			0.5 µM	remaining signal	114%
CCC1(CC)NC(=O)c2c(c3ccc(Cl)c(Cl)c3n2C)C1C#N (centres unmarked)	thermal stability		DSF	10 µM	ΔTm	-0.4 °C
FC(F)(F)Oc1cccc(-c2cnc3ccc(-c4ccncc4)nn23)c1	enzyme activity	inhibitor	radiometric	1 µM	activity vs control	84%

SMILES	read-out	mode	method	concentration	measurement	value
C#Cc1cccc(Nc2ncnc3cc(OCCOC)c(OCCOC)cc23)c1	cell-free assay			0.5 µM	remaining signal	105%
Nc1ncnc2occ(-c3ccc(NC(=O)Nc4cc(C(F)(F)F)ccc4F)cc3)c12	cell-free assay	inhibitor		20 µM	remaining signal	7.1%
CC(C)(O)[C@H]1CC[C@H](Nc2ccc3ncc(-c4cccc(C(F)(F)F)c4)n3n2)CC1	enzyme activity	inhibitor		1 µM	remaining activity	101%
COc1cc(Nc2cnc(C#N)c(O[C@H](C)CN(C)C)n2)ncc1-c1cnn(C)c1	enzyme activity	inhibitor	radiometric	1 µM	remaining activity	76%
COc1cc(-c2cc(-c3ccc(N4CCNCC4)cc3)cnc2C)cc(OC)c1OC	enzyme activity	inhibitor		0.1 µM	inhibition	4%
Cc1ccc(C(=O)NCc2ccsc2)cc1C#Cc1cn(C(C)C)c2ncnc(N)c12	enzyme activity	inhibitor		1 µM	activity vs control	81%
CN([C@@H]1CCc2c(CC(=O)O)c3cc(S(C)(=O)=O)ccc3n2C1)S(=O)(=O)c1ccc(F)cc1	cell-free assay		competition with immobilised ligand	1 µM	remaining binding	95%
CCCS(=O)(=O)Nc1ccc(F)c(C(=O)c2c[nH]c3ncc(-c4ccc(Cl)cc4)cc23)c1F	enzyme activity	inhibitor		1 µM	inhibition	< 10%
Cn1cc(Cl)c2c(Oc3c(F)cc(Nc4cc(Cl)nc(N)n4)cc3F)ccnc21	cell-free assay		competition with immobilised ligand	0.1 µM	remaining binding	100%
CN1CC(Oc2cnc(C#N)cc2-c2ccn3nc(NC(=O)C4CC4)cc3c2)C1	enzyme activity	inhibitor		1 µM	inhibition	14%
CS(=O)(=O)N1CCCC(NC(=O)[C@H](CCC2CCCCC2)NC(=O)c2ccc(CNc3ncnc4c3nnn4-c3ccccc3)cc2)C1 (some centres unmarked)	cell-free assay		competition with immobilised ligand	0.1 µM	remaining binding	90%
CCN1CCC2(CC1)NC(=O)c1c(c3ccc(Cl)c(Cl)c3n1C)C2C#N (racemic)	thermal stability		DSF	10 µM	ΔTm	-0.1 °C
CN(C)C(=O)Cn1cc(-c2nc([C@@](C)(c3ccc(-c4cnc(N)nc4)cc3)C3CC3)no2)cn1	cell-free assay		competition with immobilised ligand	1 µM	remaining binding	86%
Cc1sc(C(=O)NC2COC2)cc1-n1cc(NC(=O)Nc2c(F)cccc2Cl)cn1	enzyme activity	inhibitor		10 µM	remaining activity	99.5%
CC(C)(C)c1nc2c(s1)c1nc(N)ncc1c1ccc(NS(=O)(=O)c3c(F)cccc3F)c(F)c12	enzyme activity	inhibitor	radiometric	1 µM	remaining activity	92%
Nc1cnc(N2CCc3cc(S(=O)(=O)Nc4c(F)cc(Cl)cc4F)cc(N4CCCC4=O)c32)nc1	cell-free assay		competition with immobilised ligand	1 µM	remaining binding	92%
